This passage reports Papp, inhibition and IC50 results from ChEMBL document CHEMBL4382221, “First-in-class DAPK1/CSF1R dual inhibitors: Discovery of 3,5-dimethoxy-N-(4-(4-methoxyphenoxy)-2-((6-morpholinopyridin-3-yl)amino)pyrimidin-5-yl)benzamide as a potential anti-tauopathies agent” (Eur J Med Chem, 2019).

Series [1] is described as follows: Effective permeability of the compound at 12.5 uM after 4 hrs by PAMPA. The series is classed as ADME. The following applies: read-out: Peff. Put shortly: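 BBB-PAMPA lipid membrane permeability was measured as effective permeability Pe (10^-6 cm/sec), with compound tested at 12.5 μM. Results are means ± SD of three independent experiments.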
On the technique in general: The PAMPA barrier holds no transporters, so it reflects passive diffusion.

Series [2] has as its target Proto-oncogene tyrosine-protein kinase Src (Homo sapiens) (UniProt P12931). In words: Inhibition of human c-SRC at 10 uM using poly[Glu:Tyr] (4:1) as substrate after 120 mins [gamma-33P]-ATP by filtration method. The gist of the method: (§1)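 Radiometric kinase selectivity panel of 47 kinases, with compound at 10 μM. Data are means ± SD of two independent experiments.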

Series [3] deals with T1, Death-associated protein kinase 1 (Homo sapiens, UniProt P53355). As to the kind of experiment: Inhibition of DAPK1 in HEK293 tau-BiFC cells assessed as reduction in forskolin-induced tau aggregation at 50 uM after 48 hrs by Hoechst staining based HCS analysis. The series is classed as cell-based. Put shortly: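 HEK293 cells expressing tau-BiFC were exposed to compounds at 50, 10 and 1 μM with forskolin (30 μM) as the tau aggregation activator for 48 h. BiFC fluorescence intensity was quantified as the read-out. Data are mean ± SD.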
Target sequence in this assay (P53355 whole entry, looked up): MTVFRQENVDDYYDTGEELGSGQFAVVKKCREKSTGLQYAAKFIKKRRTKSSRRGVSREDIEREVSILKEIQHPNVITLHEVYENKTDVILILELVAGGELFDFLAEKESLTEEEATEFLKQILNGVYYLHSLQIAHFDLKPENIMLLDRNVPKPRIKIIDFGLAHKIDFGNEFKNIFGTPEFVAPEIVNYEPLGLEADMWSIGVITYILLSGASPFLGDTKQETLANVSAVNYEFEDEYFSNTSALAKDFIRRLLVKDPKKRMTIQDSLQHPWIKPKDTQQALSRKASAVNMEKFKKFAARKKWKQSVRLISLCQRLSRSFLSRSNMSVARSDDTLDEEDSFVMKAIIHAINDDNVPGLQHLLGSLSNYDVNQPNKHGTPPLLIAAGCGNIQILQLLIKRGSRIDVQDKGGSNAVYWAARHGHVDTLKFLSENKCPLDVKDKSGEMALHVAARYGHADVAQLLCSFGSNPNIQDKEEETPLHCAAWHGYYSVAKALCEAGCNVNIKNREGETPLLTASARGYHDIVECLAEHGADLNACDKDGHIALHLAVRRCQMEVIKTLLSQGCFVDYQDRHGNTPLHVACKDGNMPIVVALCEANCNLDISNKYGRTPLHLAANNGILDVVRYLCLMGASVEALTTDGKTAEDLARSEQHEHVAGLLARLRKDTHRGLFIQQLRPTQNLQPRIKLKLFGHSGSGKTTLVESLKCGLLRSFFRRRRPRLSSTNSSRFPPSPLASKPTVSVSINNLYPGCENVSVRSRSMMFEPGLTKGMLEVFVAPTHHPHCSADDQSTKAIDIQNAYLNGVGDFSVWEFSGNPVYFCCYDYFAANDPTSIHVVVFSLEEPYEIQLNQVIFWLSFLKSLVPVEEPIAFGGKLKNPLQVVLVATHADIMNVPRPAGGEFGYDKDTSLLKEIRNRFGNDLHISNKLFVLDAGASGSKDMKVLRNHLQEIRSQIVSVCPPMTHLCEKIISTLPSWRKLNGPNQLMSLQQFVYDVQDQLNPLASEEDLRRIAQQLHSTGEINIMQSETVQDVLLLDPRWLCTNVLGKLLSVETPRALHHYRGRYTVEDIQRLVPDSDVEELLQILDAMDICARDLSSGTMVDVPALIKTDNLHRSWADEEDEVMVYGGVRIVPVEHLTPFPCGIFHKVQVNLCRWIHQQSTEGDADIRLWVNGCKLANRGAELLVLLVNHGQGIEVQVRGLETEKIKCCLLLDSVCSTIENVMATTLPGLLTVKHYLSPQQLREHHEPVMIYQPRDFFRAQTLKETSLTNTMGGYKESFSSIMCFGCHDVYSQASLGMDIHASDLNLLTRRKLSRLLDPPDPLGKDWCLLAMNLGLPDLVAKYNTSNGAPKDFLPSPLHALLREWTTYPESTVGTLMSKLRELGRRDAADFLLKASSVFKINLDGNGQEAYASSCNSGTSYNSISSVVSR

Series [4] addresses Death-associated protein kinase 3 (Homo sapiens) (UniProt O43293). As to the kind of experiment: Inhibition of human DAPK3 at 10 uM using KKLNRTLSFAEPG as substrate after 120 mins [gamma-33P]-ATP by filtration method. Put shortly:
as §1

For series [5], the target named is T1, Death-associated protein kinase 1. In words: Inhibition of human DAPK1 (1 to 363 residues) using KKLNRTLSFAEPG as substrate after 120 mins in presence of 100 uM [gamma-33P]-ATP by filtration method. Put shortly: (§2)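 Dose-response curves were run at 1, 10 and 100 μM ATP, giving an IC50 at each ATP level; Ki was calculated.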
Target sequence in this assay (P53355 whole entry): as the sequence (P53355 whole entry, looked up) above
Series [6] shares this target. As to the kind of experiment: Inhibition of human DAPK1 (1 to 363 residues) using KKLNRTLSFAEPG as substrate after 120 mins in presence of 1 uM [gamma-33P]-ATP by filtration method. Put shortly:
as §2
Target sequence in this assay (P53355 whole entry): as the sequence (P53355 whole entry, looked up) above

Series [7] has as its target Leucine-rich repeat serine/threonine-protein kinase 2 (Homo sapiens) (UniProt Q5S007). As to the kind of experiment: Inhibition of human LRRK2 at 10 uM using RLGRDKYKTLRQIRQ as substrate after 120 mins [gamma-33P]-ATP by filtration method. The gist of the method: as §1
For series [8], the target named is Macrophage colony-stimulating factor 1 receptor (Homo sapiens, UniProt P07333). In words: Inhibition of human CSF1R using poly[Glu:Tyr] (4:1) as substrate after 120 mins in presence of 10 uM [gamma-33P]-ATP by filtration method. Put shortly: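 Radiometric HotSpot assay with direct measurement of phosphorylated substrate at 10 μM ATP. IC50 was taken from a duplicate 10-dose series, 3-fold dilutions starting at 20 μM, reported as mean.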
Chain of Macrophage colony-stimulating factor 1 receptor (P07333 whole entry): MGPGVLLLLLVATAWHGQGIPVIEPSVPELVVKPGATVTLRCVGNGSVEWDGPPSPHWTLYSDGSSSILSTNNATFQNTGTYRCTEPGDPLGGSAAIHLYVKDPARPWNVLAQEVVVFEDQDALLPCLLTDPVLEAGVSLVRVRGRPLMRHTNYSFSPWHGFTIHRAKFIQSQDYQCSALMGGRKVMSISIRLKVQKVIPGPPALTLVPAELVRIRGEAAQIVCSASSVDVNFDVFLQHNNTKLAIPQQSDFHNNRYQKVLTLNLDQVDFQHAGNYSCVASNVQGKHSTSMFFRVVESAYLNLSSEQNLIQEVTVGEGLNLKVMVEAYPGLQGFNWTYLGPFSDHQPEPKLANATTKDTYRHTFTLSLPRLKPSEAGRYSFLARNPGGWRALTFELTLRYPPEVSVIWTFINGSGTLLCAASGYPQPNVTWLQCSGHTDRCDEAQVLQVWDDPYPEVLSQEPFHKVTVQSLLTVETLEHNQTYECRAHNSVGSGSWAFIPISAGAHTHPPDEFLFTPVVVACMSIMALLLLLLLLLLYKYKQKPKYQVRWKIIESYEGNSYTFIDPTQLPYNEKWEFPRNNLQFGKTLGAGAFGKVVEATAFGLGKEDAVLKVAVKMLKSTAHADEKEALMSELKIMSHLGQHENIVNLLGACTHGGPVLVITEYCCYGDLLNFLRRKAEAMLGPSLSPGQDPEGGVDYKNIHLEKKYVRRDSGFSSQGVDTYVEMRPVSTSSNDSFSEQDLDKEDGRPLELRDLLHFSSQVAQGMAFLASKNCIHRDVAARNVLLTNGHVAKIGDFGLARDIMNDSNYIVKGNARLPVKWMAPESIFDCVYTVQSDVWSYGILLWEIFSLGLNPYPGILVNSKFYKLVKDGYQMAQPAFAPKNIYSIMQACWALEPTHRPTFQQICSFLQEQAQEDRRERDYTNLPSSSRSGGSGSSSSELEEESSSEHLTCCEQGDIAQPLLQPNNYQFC

The source made the active and inactive calls. No cut-off for these calls is given here.

Chain of Proto-oncogene tyrosine-protein kinase Src (Homo sapiens) (P12931 2-536 limits assumed): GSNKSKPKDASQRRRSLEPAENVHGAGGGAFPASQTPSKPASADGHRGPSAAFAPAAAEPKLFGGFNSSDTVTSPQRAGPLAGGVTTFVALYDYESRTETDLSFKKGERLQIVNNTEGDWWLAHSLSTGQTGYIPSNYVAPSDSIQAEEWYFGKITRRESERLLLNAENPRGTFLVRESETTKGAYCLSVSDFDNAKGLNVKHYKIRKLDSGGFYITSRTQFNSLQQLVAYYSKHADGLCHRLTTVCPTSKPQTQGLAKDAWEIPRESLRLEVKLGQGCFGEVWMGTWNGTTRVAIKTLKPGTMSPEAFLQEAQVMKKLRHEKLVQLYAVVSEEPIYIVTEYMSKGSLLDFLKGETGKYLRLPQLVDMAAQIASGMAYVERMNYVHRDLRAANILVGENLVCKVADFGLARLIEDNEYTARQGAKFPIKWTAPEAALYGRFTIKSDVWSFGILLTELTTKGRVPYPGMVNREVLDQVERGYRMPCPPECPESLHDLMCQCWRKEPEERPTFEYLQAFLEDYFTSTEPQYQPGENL
Chain of Death-associated protein kinase 3 (Homo sapiens) (O43293 whole entry, looked up): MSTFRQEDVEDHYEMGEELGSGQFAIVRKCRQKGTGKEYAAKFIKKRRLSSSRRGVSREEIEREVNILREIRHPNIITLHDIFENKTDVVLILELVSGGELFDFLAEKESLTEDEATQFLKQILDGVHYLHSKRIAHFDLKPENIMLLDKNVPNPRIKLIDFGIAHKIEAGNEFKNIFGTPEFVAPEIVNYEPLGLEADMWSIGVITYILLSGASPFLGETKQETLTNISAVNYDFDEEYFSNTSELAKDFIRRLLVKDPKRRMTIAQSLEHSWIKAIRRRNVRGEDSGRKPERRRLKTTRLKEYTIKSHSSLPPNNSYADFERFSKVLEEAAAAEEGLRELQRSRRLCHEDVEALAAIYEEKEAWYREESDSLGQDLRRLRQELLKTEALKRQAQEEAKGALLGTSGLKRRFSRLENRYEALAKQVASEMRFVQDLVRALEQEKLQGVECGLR

A word on the IC50: it is the concentration needed to halve the response being measured. Regarding `COc1ccc(Oc2nc(Nc3ccc(N4CCOCC4)nc3)ncc2NC(=O)c2cc(OC)cc(OC)c2)cc1`, in series [1], the Papp at 4 h, 12.5 µM came to 57 ×10⁻⁶ cm/s. For the same molecule, the inhibition result in series [2] and in series [3] was “Active” each time. Further, the inhibition result in series [4] and in series [7] was “inactive” throughout. Further, the concentration for half-maximal inhibition (IC50) in series [5] is 920 nM; in series [6] it was 2890 nM; in series [8] it was 150 nM.
